# Experimental data as given in ChEMBL document CHEMBL1138881, “Application of phosphoramidate ProTide technology significantly improves antiviral potency of carbocyclic adenosine derivatives” (J Med Chem, 2006).
# Key:
# [1] = tested on: CEM cells (Homo sapiens); experiment: Cytotoxicity against CEM cells
# [2] = tested on: Human immunodeficiency virus 2; experiment: Antiviral activity against HIV2 ROD in MT4 cells; format: functional, organism-based; settings: Human immunodeficiency virus 2, ROD
# Procedure, shortened: (§1)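 MT-4 cells at 4.5 × 10⁵ cells/mL were infected with 100 CCID₅₀/mL of HIV-1 or HIV-2. Viable cells were then counted after trypan blue staining, and EC₅₀ was derived from these viable-cell counts.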
# [3] = tested on: Human immunodeficiency virus 1; experiment: Antiviral activity against HIV1 3B in CEM cells; format: functional, organism-based; settings: Human immunodeficiency virus 1, 3B, CCRF-CEM
# Procedure, shortened: (§2)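 CEM cells at 4.5 × 10⁵ cells/mL were infected with 100 CCID₅₀/mL of HIV-1 or HIV-2. Giant-cell formation was scored microscopically. EC₅₀ was the concentration preventing syncytium formation by 50%.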
# [4] = tested on: Human immunodeficiency virus 2; experiment: Antiviral activity against HIV2 ROD in CEM cells; format: functional, organism-based; settings: Human immunodeficiency virus 2, ROD, CCRF-CEM
# Procedure, shortened: as §2
# [5] = tested on: Hepatitis B virus; experiment: Antiviral activity against HBV in HepG2 2.2.15 cells; format: functional, organism-based
# Procedure, shortened: (§3)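 HepG2 2.2.15 cells, which produce HBV constitutively, were seeded at 5 × 10³ per well. Drug-containing medium was replaced every other day for 9 days. Virions in the supernatant were captured on anti-HBsAg plates, and their DNA was quantified by PCR against an HBV standard curve and normalized to untreated cells. For cell growth, monolayers were ethanol-fixed and stained with bisbenzimide H33342, and fluorescence was compared with untreated cells. SI = CC₅₀/EC₅₀.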
# [6] = tested on: HepG2; experiment: Cytotoxicity against HepG2 2.2.15 cells; format: functional; settings: Homo sapiens
# Procedure, shortened: as §3
# [7] = tested on: MT4; experiment: Cytotoxicity against MT4 cells; format: functional; settings: Homo sapiens
# Procedure, shortened: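 Exponentially growing MT-4 cells were resuspended at 5 × 10⁵ cells/mL in RPMI 1640 with 20% FBS and 20% IL-2. They were infected with HIV-1 IIIB (100 × TCID₅₀ per well) for 1 h at 37 °C, with mock-infected cells run in parallel. The suspension was diluted 6-fold onto serially diluted compound and incubated for 5 days at 37 °C in 5% CO₂. MTS staining was read at 492 nm.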
# [8] = tested on: Human immunodeficiency virus 1; experiment: Antiviral activity against HIV1 3B in MT4 cells; format: functional, organism-based; settings: Human immunodeficiency virus 1, 3B
# Procedure, shortened: as §1
# [9] = tested on: Cynomolgus monkey; experiment: Metabolic stability in cynomolgus monkey liver S9 fraction; format: ADME, Macaca fascicularis
# Procedure, shortened: (§4)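 Pooled cynomolgus S9 (liver or intestinal segments), test compound 10 µM final, 37 °C, DMSO <1% final; reaction started with NADPH 2.5 mM final. Aliquots taken at 0 (preincubation), 10, 20, 30 and 60 min, quenched with cold acetonitrile, centrifuged; supernatant parent measured by LC/MS/MS. Stability given as % remaining from pre- vs postincubation peak areas.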
# [10] = tested on: Cynomolgus monkey; experiment: Metabolic stability in cynomolgus monkey intestine S9 fraction; format: ADME, Macaca fascicularis
# Procedure, shortened: as §4
SMILES,CC50 [1] [µM],EC50 [2] [µM],EC50 [3] [µM],EC50 [4] [µM],EC50 [5] [µM],CC50 [6] [µM],CC50 [7] [µM],EC50 [8] [µM],Stability [9] [%],Stability [10] [%]
COC(=O)[C@H](C)NP(=O)(OC[C@H]1C=C[C@@H](n2cnc3c(N)ncnc32)C1)Oc1ccc(Cl)c(Cl)c1 (stereo partly specified),13,0.076,0.09,0.11,0.005,> 2,> 4,0.077,–,–
CCOC(=O)c1cccc(OP(=O)(N[C@@H](C)C(=O)OC)OC[C@H]2C=C[C@@H](n3cnc4c(N)ncnc43)C2)c1 (stereo partly specified),8.39,0.033,0.065,0.08,0.004,> 2,4.39,0.053,19,42
COC(=O)[C@H](CCCCN)NP(=O)(OC[C@H]1C=C[C@@H](n2cnc3c(N)ncnc32)C1)Oc1ccccc1.O=C(O)C(F)(F)F (stereo partly specified),> 250,27.2,25,150,2,> 100,> 25,15.2,95,17
Nc1ncnc2c1ncn2[C@@H]1C=C[C@H](CO)C1,–,–,–,–,0.98,> 200,> 100,80,–,–
COC(=O)[C@H](Cc1ccccc1)NP(=O)(OC[C@H]1C=C[C@@H](n2cnc3c(N)ncnc32)C1)Oc1ccccc1 (stereo partly specified),–,–,–,–,0.0045,9,16,0.1,–,–
Nc1ncnc2c1ncn2[C@H]1C=C[C@@H](CO)C1,–,–,–,–,52,> 200,> 500,15,–,–
COC(=O)[C@H](C)NP(=O)(OC[C@H]1CC[C@@H](n2cnc3c(N)ncnc32)C1)Oc1ccccc1 (stereo partly specified),–,–,–,–,0.6,> 2,> 12.5,1.8,–,–
CCOC(=O)[C@H](C)NP(=O)(OC[C@H]1C=C[C@@H](n2cnc3c(N)ncnc32)C1)Oc1ccccc1 (stereo partly specified),–,–,–,–,0.02,22,> 25,0.017,15,39
Nc1ncnc2c1ncn2[C@@H]1CC[C@H](CO)C1,–,–,–,–,61,> 200,> 10,> 10,–,–
Nc1ncnc2c1ncn2[C@H]1CC[C@@H](CO)C1,–,–,–,–,33,> 200,> 125,50,–,–
CCOC(=O)c1ccccc1OP(=O)(N[C@@H](C)C(=O)OC)OC[C@H]1C=C[C@@H](n2cnc3c(N)ncnc32)C1 (stereo partly specified),4.17,–,0.053,0.057,0.004,12,< 4,< 0.26,25,80
COC(=O)[C@@H](CC(C)C)NP(=O)(OC[C@H]1C=C[C@@H](n2cnc3c(N)ncnc32)C1)Oc1ccccc1 (stereo partly specified),88.5,0.93,1.6,3.5,0.13,> 2,< 16,< 1,–,–
COC(=O)[C@H](C)NP(=O)(OC[C@H]1C=C[C@@H](n2cnc3c(N)ncnc32)C1)Oc1ccc([N+](=O)[O-])cc1 (stereo partly specified),17.4,0.17,0.1,0.1,0.007,> 2,10,0.12,–,–
COC(=O)[C@@H]1CCCN1P(=O)(OC[C@H]1C=C[C@@H](n2cnc3c(N)ncnc32)C1)Oc1ccccc1 (stereo partly specified),92.1,21,3.5,7.5,0.51,> 2,> 10,5.28,–,–
COC(=O)C[C@@H](NP(=O)(OC[C@H]1C=C[C@@H](n2cnc3c(N)ncnc32)C1)Oc1ccccc1)C(=O)OC (stereo partly specified),≥ 250,3.71,5,15,0.02,> 2,> 10,2.1,–,–
COC(=O)[C@@H](Cc1c[nH]c2ccccc12)NP(=O)(OC[C@H]1C=C[C@@H](n2cnc3c(N)ncnc32)C1)Oc1ccccc1 (stereo partly specified),93.4,21.9,20,25,0.2,> 2,> 40,13.3,–,–
COC(=O)[C@H](C)NP(=O)(OC[C@H]1C=C[C@@H](n2cnc3c(N)ncnc32)C1)Oc1cccc(C(F)(F)F)c1 (stereo partly specified),–,–,–,–,–,–,–,–,45,92
COC(=O)[C@@H](CCSC)NP(=O)(OC[C@H]1C=C[C@@H](n2cnc3c(N)ncnc32)C1)Oc1ccccc1 (stereo partly specified),211,3.48,7.67,7.87,0.22,> 2,> 25,2.5,–,–
C[C@H](NP(=O)(OC[C@H]1C=C[C@@H](n2cnc3c(N)ncnc32)C1)Oc1ccccc1)C(=O)OCc1ccccc1 (stereo partly specified),–,–,–,–,0.0075,5,255,0.009,0,0
COC(=O)[C@H](C)NP(=O)(OC[C@H]1C=C[C@@H](N2C=NC3C(N)=NC=NC32)C1)Oc1ccc(C(F)(F)F)cc1 (stereo partly specified),6.4,0.046,0.06,0.06,< 0.0032,0.72,5.87,0.035,–,–
COC(=O)[C@H](Cc1ccc(OC(C)(C)C)cc1)NP(=O)(OC[C@H]1C=C[C@@H](n2cnc3c(N)ncnc32)C1)Oc1ccccc1 (stereo partly specified),79.7,0.13,3,5.5,0.026,> 2,19.8,0.11,–,–
COC(=O)[C@H](NP(=O)(OC[C@H]1C=C[C@@H](n2cnc3c(N)ncnc32)C1)Oc1ccccc1)C(C)C (stereo partly specified),230,14.2,7.5,10,0.6,> 200,> 16,2.3,–,–
COC(=O)[C@H]1CCCN1P(=O)(OC[C@H]1C=C[C@@H](n2cnc3c(N)ncnc32)C1)Oc1ccccc1 (stereo partly specified),≥ 250,105,110,105,> 2,> 2,227,117,–,–
COC(=O)[C@@H](Cc1ccccc1)NP(=O)(OC[C@H]1C=C[C@@H](n2cnc3c(N)ncnc32)C1)Oc1ccccc1 (stereo partly specified),108,5.93,9,8.67,0.7,200,> 40,2.8,–,–
COC(=O)[C@H](C)NP(=O)(OC[C@@H]1C=C[C@H](n2cnc3c(N)ncnc32)C1)Oc1ccccc1 (stereo partly specified),–,–,–,–,4,5.4,3.7,0.3,–,–
COC(=O)[C@H](C)NP(=O)(OC[C@H]1C=C[C@@H](n2cnc3c(N)ncnc32)C1)Oc1ccc(Cl)cc1 (stereo partly specified),3.11,0.018,0.015,0.047,0.003,> 2,2,0.009,–,–
COC(=O)[C@@H](C)NP(=O)(OC[C@H]1C=C[C@@H](n2cnc3c(N)ncnc32)C1)Oc1ccccc1 (stereo partly specified),–,–,–,–,0.0265,> 200,> 100,2.05,41,94
